PolyA inhibitor: inhibitors of polyadenylation in S. cerevisiae; 300,000 compounds, 0.02% hits; S. cerevisiae SKY197-pL101 polyadenylation reporter, beta-gal luminescence; efflux-impaired pdr1/pdr3 knockout yeast; score 100 = 6 SD above DMSO; AID 1875; activity score, % at 12 µM;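 active = lowest replicate activity score at least 50, where 100 means six control SD above control mean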;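 also: yeast exposed to compound for 9 h at 30 °C; higher score means more reporter readthrough which indicates perturbed polyadenylation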
PERK inhibitor: inhibitors of human PERK kinase | Q9NZJ5 | CHO PERK-DD fusion, SEAP luminescence translation reporter | inhibition, % at 5.6 µM | 220,000 compounds, 0.17% hits;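 active = inhibition above the mean inhibition of all tested compounds plus 3 SD, set separately per screening campaign, cut at about 2.9% in these data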;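 also: PERK kinase domain activated by AP20187 dimerizer at 100 nM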
Hsp70 activator: switches on Hsp70 transcription | 200,000 compounds, 0.04% hits | HeLa Hsp70 promoter luciferase reporter, luminescence; scaled: vehicle 0, proteasome-inhibitor control 100% | activation, % at 10 µM;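 active = activation above the mean across all tested compounds plus 3 SD, cutoff set per campaign, cut at about 5.5% in these data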
HSF1 inh: HSF1 inhibition; NIH3T3-HGL HSE-luciferase, MG132-induced, luminescence 8 h; hits give low values; activity change, negative = inhibition, % at 7.5 µM (by protocol); 300,000 compounds, 0.77% hits;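 active = more than half of replicate wells show activity change below -50%, luminescence cut by over half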;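 also: luciferase reports HSF-1 transcriptional activity via heat shock element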
AHR activator: activates the human aryl hydrocarbon receptor | activation, % at 5 µM | 320,000 compounds, 2.5% hits | P35869 | AHR-responsive luciferase reporter cells, luminescence; in the data active = activation above about 47%
Target sequence (P35869 whole entry, looked up): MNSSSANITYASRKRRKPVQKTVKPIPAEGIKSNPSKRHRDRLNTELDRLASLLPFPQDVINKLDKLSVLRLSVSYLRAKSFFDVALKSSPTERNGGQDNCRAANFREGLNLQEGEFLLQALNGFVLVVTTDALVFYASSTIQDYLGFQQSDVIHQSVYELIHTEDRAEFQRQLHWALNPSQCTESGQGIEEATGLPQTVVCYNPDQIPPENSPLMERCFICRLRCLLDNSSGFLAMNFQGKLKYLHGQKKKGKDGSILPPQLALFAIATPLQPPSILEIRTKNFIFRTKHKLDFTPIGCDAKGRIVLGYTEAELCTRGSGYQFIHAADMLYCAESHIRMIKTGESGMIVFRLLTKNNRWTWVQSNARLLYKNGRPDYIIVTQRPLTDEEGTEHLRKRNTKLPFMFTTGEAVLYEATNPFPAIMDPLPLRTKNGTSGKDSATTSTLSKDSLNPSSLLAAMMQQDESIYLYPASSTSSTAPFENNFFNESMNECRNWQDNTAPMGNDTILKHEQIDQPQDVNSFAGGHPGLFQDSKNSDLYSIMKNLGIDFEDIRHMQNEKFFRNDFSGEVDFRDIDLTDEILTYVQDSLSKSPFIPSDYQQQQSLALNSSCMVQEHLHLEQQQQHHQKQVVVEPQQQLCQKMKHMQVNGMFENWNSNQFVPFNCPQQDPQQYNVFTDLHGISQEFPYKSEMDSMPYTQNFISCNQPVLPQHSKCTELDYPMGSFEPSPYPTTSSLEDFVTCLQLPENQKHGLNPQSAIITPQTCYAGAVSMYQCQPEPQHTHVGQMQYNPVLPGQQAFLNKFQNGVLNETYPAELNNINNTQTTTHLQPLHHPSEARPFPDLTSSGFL
STAT3 act: activators of IL-6 induced STAT3 signaling; 190,000 compounds, 0.91% hits; U3A cells, IL-6 STAT3-luciferase reporter, luminescence; 100% = signal with IL-6 EC80 alone; activation (% of control), % at 5.6 µM; AID 871;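 active = activation above the screen-wide mean of compound activation plus 3 SD, cut at about 130% in these data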
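Material: STAT3-luciferase reporter U3A cells. Controls: IL-6-treated wells, 100% activation. Read-out: % activation versus median of IL-6-stimulated wells. Probe or stimulus: IL-6 stimulus at 33 ng/mL final. Timing: compound 1 h, then IL-6 6 h at 37 °C. Signal: reporter luminescence signal.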
Hits are given with their value. This is a sample that favours compounds with a hit; in the whole collection about 3.6% have one here.

Screening CCc1n[nH]c(=S)n1/N=C/c1cc(Br)c(OC)cc1OC returned PolyA inhibitor inactive, PERK inhibitor inactive, Hsp70 activator inactive, HSF1 inh inactive, AHR activator 76.5 and STAT3 act inactive.
For N/C(=N\OC(=O)c1cccc([N+](=O)[O-])c1)c1ccccn1 the results were PolyA inhibitor inactive, PERK inhibitor inactive, Hsp70 activator inactive, HSF1 inh inactive, AHR activator 68.2 and STAT3 act inactive.
For Cc1ccc(-c2nn(-c3ccccc3)cc2C(=O)NCCCN2CCOCC2)cc1 the results were PolyA inhibitor inactive, HSF1 inh inactive and AHR activator inactive.
For N#CC1=C(N)NC(SCC(=O)Nc2ccccc2)=C(C#N)C12CCCC2 the results were PolyA inhibitor inactive, PERK inhibitor inactive, Hsp70 activator inactive, HSF1 inh inactive, AHR activator 70.9 and STAT3 act inactive.
Screening Cc1cccn2c(=O)nc(SCC(=O)NC3CCCC3)nc12 returned PolyA inhibitor inactive, HSF1 inh inactive and AHR activator inactive.
`O=C(COC(=O)c1cc(S(=O)(=O)N2CCCCC2)ccc1N1CCOCC1)c1ccccc1` gave PolyA inhibitor inactive, HSF1 inh inactive and AHR activator inactive.
Screening O=C(NCCc1ccccc1)Nc1ccc2c(c1)OCO2 returned PolyA inhibitor inactive, PERK inhibitor inactive, Hsp70 activator inactive, HSF1 inh inactive, AHR activator 71 and STAT3 act inactive.
CNC(=O)NC(=S)NC(=O)c1ccccc1Cl was read as PolyA inhibitor inactive, PERK inhibitor inactive, Hsp70 activator inactive, HSF1 inh -75.6, AHR activator inactive and STAT3 act inactive.
O=C(N[C@@H]1C[C@H]2CC[C@@H]1C2)c1ccco1 was read as PolyA inhibitor inconclusive, HSF1 inh inactive and AHR activator inactive.
Screening Cc1cc(Cl)c2cc3ccccc3cc2n1 returned PolyA inhibitor inactive, PERK inhibitor inactive, HSF1 inh inactive and AHR activator 52.
Screening O=C(COC(=O)c1cc[n+]([O-])cc1)Nc1cccc(Cl)c1Cl returned PolyA inhibitor inactive, PERK inhibitor inactive, Hsp70 activator inactive, HSF1 inh -66.4, AHR activator inactive and STAT3 act inactive.
Screening O=C(NC1CCN(S(=O)(=O)c2ccc(F)cc2)CC1)c1cccnc1 returned PolyA inhibitor inactive, HSF1 inh inactive and AHR activator inactive.
For CCOC(=O)c1cc(C(=O)Nc2cccc(C)c2)nn1C the results were PolyA inhibitor inactive, PERK inhibitor inactive, Hsp70 activator inactive, HSF1 inh inactive, AHR activator inactive and STAT3 act inactive.
Screening N/C(=N\OC(=O)c1ccc2ccccc2c1)c1ccccn1 returned PolyA inhibitor inactive, PERK inhibitor inactive, Hsp70 activator inactive, HSF1 inh -85.4, AHR activator inactive and STAT3 act inactive.
`CC1=NN(C(N)=S)C(=O)C1N=Nc1ccc(C)c(Br)c1` (configuration not stated) gave PolyA inhibitor inactive, HSF1 inh inactive and AHR activator 58.0.
`COC1Cc2ccccc2N(C(N)=O)c2ccccc21` (configuration not stated) gave PolyA inhibitor inactive, HSF1 inh inactive and AHR activator 47.5.
Screening Cc1ccc(S(=O)(=O)N/N=C/c2c(C)nn(-c3ccccc3)c2C)cc1 returned PolyA inhibitor inactive, PERK inhibitor inactive, Hsp70 activator inactive, HSF1 inh -53.7, AHR activator inactive and STAT3 act inactive.
For COc1ccc(N2C(=O)C(C)(C)C2c2c(O)ccc3ccccc23)cc1 (configuration not stated) the results were PolyA inhibitor inactive, HSF1 inh -73.2 and AHR activator inactive.
`COc1ccc(C(=O)Nc2ccc(C(=O)N3CCCCC3C)cc2)c(OC)c1OC` (configuration not stated) gave PolyA inhibitor inactive, HSF1 inh inactive and AHR activator inactive.
Screening CC1=NN(C(N)=S)C(=O)C1N=Nc1ccc(O)cc1 (configuration not stated) returned PolyA inhibitor inactive, PERK inhibitor inactive, Hsp70 activator inactive, HSF1 inh inactive and STAT3 act inactive.
Screening CCc1csc(CNC(=O)C2CCC(=O)N(Cc3cccc(F)c3)C2)n1 (configuration not stated) returned PolyA inhibitor inactive, HSF1 inh inactive and AHR activator inactive.
`CCN(CC)c1ccc(S(=O)(=O)N(CC)CC)cc1NC(=O)c1cccnc1` gave PolyA inhibitor inactive, PERK inhibitor inactive, Hsp70 activator inactive, HSF1 inh inactive, AHR activator inactive and STAT3 act inactive.
For CCC(C)c1ccc(OCc2ccc(C(=O)OC)o2)cc1 (configuration not stated) the results were PolyA inhibitor inactive, PERK inhibitor inactive, HSF1 inh inactive and AHR activator inactive.
COc1ccc(/C=N/N2CCN(Cc3ccccc3)CC2)cc1 was read as PolyA inhibitor inactive and HSF1 inh inactive.
For COc1ccccc1NC(=S)N(Cc1ccco1)Cc1cc2ccc(C)c(C)c2[nH]c1=O the results were PolyA inhibitor inactive, PERK inhibitor inactive, Hsp70 activator inactive, HSF1 inh inactive, AHR activator inactive and STAT3 act inactive.
Screening Cc1cc(N2CCN(c3ccccc3)CC2)nc(-c2ccccc2O)n1 returned PolyA inhibitor inactive, PERK inhibitor inactive, Hsp70 activator inactive, HSF1 inh inactive, AHR activator 78 and STAT3 act inactive.
`O=c1c2ccccc2sc2ccc(C#CC3(O)CCCCC3)cc12` gave PolyA inhibitor inactive, HSF1 inh -92 and AHR activator inactive.
`Cc1[nH]c2ccccc2c1CCO` gave PolyA inhibitor inactive, PERK inhibitor inactive, Hsp70 activator inactive, HSF1 inh inactive, AHR activator inactive and STAT3 act inactive.
Cc1cc(C)c(C#N)c(SCC(=O)NC(C)(C)C)n1 was read as PolyA inhibitor inactive, PERK inhibitor inactive, Hsp70 activator inactive, HSF1 inh -65.0, AHR activator inactive and STAT3 act inactive.
For N#Cc1c(NCc2ccccc2)ccnc1Cl the results were PolyA inhibitor inactive, HSF1 inh inactive and AHR activator inactive.
`Cc1ccc(N/C=C/C(=O)c2ccccc2)cc1Br` gave PolyA inhibitor inactive, HSF1 inh inactive and AHR activator 54.6.
CCOc1ccc(-c2nnc3ccc(SCC(=O)N4CCCCC4)nn23)cc1 was read as PolyA inhibitor inactive, HSF1 inh inactive and AHR activator inactive.

Screens: PubChem BioAssay, several laboratories
